Reference: ChEMBL document CHEMBL3525992, “Identification of 20(S)-protopanaxadiol metabolites in human liver microsomes and human hepatocytes” (Drug Metab Dispos, 2011)

Legend:
Hepatocyte [1] = assay: Retention time of the compound in human hepatocytes treated with 20(S)-protopanaxadiol at 50 uM after 180 mins by liquid chromatography-electrospray ionization ion trap mass spectrometry; assay type: ADME, cell-based; details: 3 h
Outline: (§1)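 Human hepatocytes (2 million cells/ml) in Williams' E medium with substrate 50 µM, 0.5% (v/v) final MeOH, 37°C for 3 h. Negative controls were substrate at 0 h and no substrate at 3 h. Quenched with equal volume acetonitrile, in duplicate. Methanol was added, then centrifugation, dry-down and reconstitution. Analysed by C8 reversed-phase LC with formic acid/methanol–ammonium acetate gradient, ESI ion trap MSⁿ, m/z 100–800.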

Liver microsome [2] = assay: Drug level in mixed human liver microsomes treated with (20S,24R)-epoxydammarane-3,12,25-triol at 50 uM after 120 mins by liquid chromatography-electrospray ionization ion trap mass spectrometry in presence of UDPGA; assay type: ADME; details: 2 h
Outline: (§2)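 Pooled HLM protein 1.0 mg/ml in 50 mM Tris-HCl pH 7.4 with 10 mM MgCl₂, 2 mM UDPGA and 25 µg/mL alamethicin. Preincubated 3 min at 37°C, then started with substrate (50 µM). Run 120 min, stopped with equal volume ice-cold acetonitrile. 0 min incubations served as controls, in duplicate. Processed and analysed by LC/ESI ion trap MSⁿ.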

Hepatocyte [3] = assay: Drug level in human hepatocytes treated with 20(S)-protopanaxadiol at 50 uM after 180 mins by liquid chromatography-electrospray ionization ion trap mass spectrometry; assay type: ADME, cell-based; details: 3 h; outline: as §1
Liver microsome [4] = assay: Retention time of the compound in mixed human liver microsomes treated with 20(S)-protopanaxadiol at 50 uM after 60 mins by liquid chromatography-electrospray ionization ion trap mass spectrometry; assay type: ADME; details: 1 h
Outline: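 Pooled HLM protein 1.0 mg/ml with substrate 50 µM in 100 mM potassium phosphate pH 7.4, 0.1% (v/v) final MeOH. Preincubated 3 min at 37°C, started with 2.0 mM NADPH, incubated 60 min. Stopped with equal volume ice-cold acetonitrile. Controls lacked NADPH or substrate, in duplicate. Analysed on C8 reversed-phase column, formic acid methanol/ammonium acetate gradient, ESI ion trap MSⁿ.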

[5] = Drug excretion in Sprague-Dawley rat feces treated with 20(S)-protopanaxadiol at 100 mg/kg/day, po qd for 11 days administered via gavage by liquid chromatography-electrospray ionization ion trap mass spectrometry; assay type: ADME, organism-based; design: route oral; details: in vivo, 264 h
Outline: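 PPD given by gavage at 10 mg/ml in 0.5% carboxymethyl cellulose sodium, 0.5% polysorbate-80 and 99% saline; 20 rats, one per metabolic cage. Feces collected over 0–288 h (48 h after last dose), blanks taken before dosing, frozen at -20°C.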

[6] = Retention time of the compound treated with 20(S)-protopanaxadiol at 100 uM measured after 60 mins by liquid chromatography-electrospray ionization ion trap mass spectrometry in presence of 10 uM 3-chloroperoxybenzoic acid; assay type: physicochemical; details: 1 h
Outline: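 PPD 100 µM oxidised chemically with m-CPBA 10 µM in CH₂Cl₂, stirred at room temperature for 15 and 60 min. Mixture poured into Na₂CO₃-saturated ice water and extracted three times with ether before LC/MS analysis.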

Liver microsome [7] = assay: Drug level in mixed human liver microsomes treated with (20S,24S)-epoxydammarane-3,12,25-triol at 50 uM after 120 mins by liquid chromatography-electrospray ionization ion trap mass spectrometry in presence of UDPGA; assay type: ADME; details: 2 h; outline: as §2

Compound | Retention_time (Hepatocyte [1]) | Drug metabolism (Hepatocyte [3]) | Retention_time (Liver microsome [4]) | Drug excretion [5] | further results
CC(C)(O)[C@@H](O)CC[C@](C)(O)[C@H]1CC[C@]2(C)[C@@H]1[C@H](O)C[C@@H]1[C@@]3(C)CC[C@H](O)C(C)(C)[C@@H]3CC[C@]12C | 13.2 min | – | – | – | –
CC(C)(O[C@@H]1O[C@H](C(=O)O)[C@@H](O)[C@H](O)[C@H]1O)[C@H]1CC[C@@](C)([C@H]2CC[C@]3(C)[C@@H]2[C@H](O)C[C@@H]2[C@@]4(C)CC[C@H](O)C(C)(C)[C@@H]4CC[C@]23C)O1 | 16.9 min | – | – | – | Drug metabolism (Liver microsome [2]): metabolite_detected
CC(C)(O)[C@@H]1CC[C@@](C)([C@H]2CC[C@]3(C)[C@@H]2[C@H](O)C[C@@H]2[C@@]4(C)CCC(=O)C(C)(C)[C@@H]4CC[C@]23C)O1 | – | metabolite_detected | 19.1 min | metabolite_detected | –
CC1(C)O[C@H]1CC[C@](C)(O)[C@H]1CC[C@]2(C)[C@@H]1[C@H](O)C[C@@H]1[C@@]3(C)CC[C@H](O)C(C)(C)[C@@H]3CC[C@]12C | – | metabolite_detected | 18.7 min | metabolite_detected | Retention_time [6]: 18.7 min
CC(C)(O[C@@H]1O[C@H](C(=O)O)[C@@H](O)[C@H](O)[C@H]1O)[C@@H]1CC[C@@](C)([C@H]2CC[C@]3(C)[C@@H]2[C@H](O)C[C@@H]2[C@@]4(C)CC[C@H](O)C(C)(C)[C@@H]4CC[C@]23C)O1 | 16 min | – | – | – | Drug metabolism (Liver microsome [7]): metabolite_detected
